The values below come from ChEMBL document CHEMBL1287654, “Anticancer activity of N-bis(trifluoromethyl)alkyl-N'-(polychlorophenyl) and N'-(1,2,4-triazolyl) ureas” (2010).

Holding throughout (assay type): functional
One assay concerns NCI-H460. The assay can be described thus: Growth inhibition of human NCI-H460 cells assessed as cell growth at 100 uM after 48 hrs by sulforhodamine B assay relative to control. The note with it: NCI-H460, 48 h, read-out: Activity. In short, it runs like this: (§1)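 One-dose pre-test on MCF7, NCI-H460 and SF-268. Cells were inoculated and pre-incubated on a microtiter plate, then given a single 10^-4 M dose and incubated 48 h. Growth was read spectrophotometrically and expressed as percent of untreated control cells; negative values indicate cell kill.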
For orientation: The SRB assay estimates cell density from bound dye.

Assay [1] concerns SF-268. Description: Growth inhibition of human SF268 cells assessed as cell growth at 100 uM after 48 hrs by sulforhodamine B assay relative to control. The note with it: SF-268, 48 h, read-out: Activity. In short, it runs like this: as §1
Assay [2] has as its system MCF7. Description: Growth inhibition of human MCF7 cells assessed as cell growth at 100 uM after 48 hrs by sulforhodamine B assay relative to control. The note with it: MCF7, 48 h, read-out: Activity. In short, it runs like this:
as §1

A short description of assay [3]: Growth inhibition of human leukemia cell after 48 hrs by sulforhodamine B assay. In short, it runs like this: (§2)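 Subpanel median growth inhibitory concentration: the average sensitivity of each tumor-type subpanel of the NCI 60-cell-line panel, derived from per-cell-line GI50 values. GI50 values came from a five log dose range and are expressed as log molar concentration for 50% net growth inhibition.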

The test system of another assay is A498. The assay can be described thus: Growth inhibition of human A498 cells after 48 hrs by sulforhodamine B assay. The note with it: A498, 48 h. In outline:
(§3)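 NCI 60-cell-line main test over a five-log dose range. GI50 is the molar concentration giving half-growth inhibition, reported as log molar. Subpanel values are median GI50 across that subpanel's lines. Where 50% inhibition was not reached within the tested interval, the highest tested concentration was used.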

Another assay concerns NCI/ADR-RES. The assay can be described thus: Growth inhibition of human NCI/ADR-RES cells after 48 hrs by sulforhodamine B assay. In short, it runs like this:
as §3

Assay [4] can be described thus: Growth inhibition of human breast cancer cell after 48 hrs by sulforhodamine B assay. The note with it: Cancer cell lines. In short, it runs like this:
as §2

Assay [5] can be described thus: Growth inhibition of human non-small lung cancer cell after 48 hrs by sulforhodamine B assay. The conditions noted are these: Cancer cell lines. In outline:
as §2

Assay [6] can be described thus: Growth inhibition of human ovarian cancer cell after 48 hrs by sulforhodamine B assay. The conditions noted are these: Cancer cell lines. In short, it runs like this: as §2
The nature of assay [7]: Growth inhibition of human renal cancer cell after 48 hrs by sulforhodamine B assay. The note with it: Cancer cell lines. In outline: as §2
Assay [8] can be described thus: Growth inhibition of human CNS cancer cell after 48 hrs by sulforhodamine B assay. The note with it: Cancer cell lines. In outline:
as §3

The test system of another assay is BT-549. The assay can be described thus: Growth inhibition of human BT549 cells after 48 hrs by sulforhodamine B assay. The conditions noted are these: BT-549, 48 h. In short, it runs like this:
as §3

In another assay the test system is UACC-62. Description: Growth inhibition of human UACC62 cells after 48 hrs by sulforhodamine B assay. The conditions noted are these: UACC-62, 48 h. In outline: (§4)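 NCI 60-cell-line main screen across nine tumor types, with five log dose range per compound. GI50 is the molar concentration giving half growth inhibition, reported as the log of the molar concentration that inhibits 50% net cell growth.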

For the next assay, the system named is HCT-15. The assay can be described thus: Growth inhibition of human HCT15 cells after 48 hrs by sulforhodamine B assay. The conditions noted are these: HCT-15, 48 h. In outline:
as §3

Assay [9] can be described thus: Growth inhibition of human colon cancer cell after 48 hrs by sulforhodamine B assay. The note with it: Cancer cell lines. In short, it runs like this:
as §2

Assay [10] is described as follows: Growth inhibition of human prostate cancer cell after 48 hrs by sulforhodamine B assay. The conditions noted are these: Cancer cell lines. In outline: as §2
A short description of assay [11]: Growth inhibition of human melanoma cell after 48 hrs by sulforhodamine B assay. In short, it runs like this:
as §2

A further assay deals with HOP-62. The assay can be described thus: Growth inhibition of human HOP62 cells after 48 hrs by sulforhodamine B assay. The conditions noted are these: HOP-62, 48 h. In outline:
as §3

The test system of a further assay is SK-MEL-2. Description: Growth inhibition of human SK-MEL-2 cells after 48 hrs by sulforhodamine B assay. The note with it: SK-MEL-2, 48 h. In short, it runs like this:
as §3

Assay [12] deals with MCF7. The assay can be described thus: Growth inhibition of human MCF7 cells after 48 hrs by sulforhodamine B assay. The note with it: MCF7, 48 h. In short, it runs like this: as §3
The next assay relates to A549. The assay can be described thus: Growth inhibition of human A549 cells after 48 hrs by sulforhodamine B assay. The note with it: A549, 48 h. In outline:
as §3

Another assay concerns 786-0. Description: Growth inhibition of human 786-0 cells after 48 hrs by sulforhodamine B assay. The note with it: 786-0, 48 h. In short, it runs like this: as §3
The test system of another assay is UACC-257. Description: Growth inhibition of human UACC257 cells after 48 hrs by sulforhodamine B assay. The note with it: UACC-257, 48 h. In short, it runs like this: as §4
Another assay relates to NCI-H226. The assay can be described thus: Growth inhibition of human NCI-H226 cells after 48 hrs by sulforhodamine B assay. The conditions noted are these: NCI-H226, 48 h. In outline:
as §3

A further assay deals with MDA-MB-435. The assay can be described thus: Growth inhibition of human MDA-MB-435 cells after 48 hrs by sulforhodamine B assay. The note with it: MDA-MB-435, 48 h. In short, it runs like this: as §3
The test system of another assay is SN12C. Description: Growth inhibition of human SN12C cells after 48 hrs by sulforhodamine B assay. In outline:
as §4

A further assay concerns COLO 205. Description: Growth inhibition of human COLO205 cells after 48 hrs by sulforhodamine B assay. The conditions noted are these: COLO 205, 48 h. In short, it runs like this:
as §3

Assay [13] deals with SF-268. Description: Growth inhibition of human SF268 cells after 48 hrs by sulforhodamine B assay. The note with it: SF-268, 48 h. In outline:
as §3

For the next assay, the system named is SF-539. Description: Growth inhibition of human SF539 cells after 48 hrs by sulforhodamine B assay. The conditions noted are these: SF-539, 48 h. In short, it runs like this:
as §3

For the next assay, the system named is SNB-75. The assay can be described thus: Growth inhibition of human SNB75 cells after 48 hrs by sulforhodamine B assay. The note with it: SNB-75, 48 h. In short, it runs like this: as §4
The next assay deals with OVCAR-3. Description: Growth inhibition of human OVCAR-3 cells after 48 hrs by sulforhodamine B assay. The conditions noted are these: OVCAR-3, 48 h. In outline: as §3

Each structure is given as a SMILES string.

Regarding `CC(NC(=O)Nc1nnc[nH]1)(C(F)(F)F)C(F)(F)F`, the growth at 100 µM in the assay on NCI-H460 is 111%; in the assay with SF-268 [1], 111%; with MCF7 [2], 98%.

Turning to `CC(NC(=O)Nn1cnnc1)(C(F)(F)F)C(F)(F)F`, the growth at 100 µM in the assay on NCI-H460 was determined as 94%; in the assay on SF-268 [1], 105%; in the assay with MCF7 [2], 81%.

Regarding `CCC(NC(=O)Nc1nnc[nH]1)(C(F)(F)F)C(F)(F)F`, the growth at 100 µM in the assay on NCI-H460 worked out at 86%; with SF-268 [1] it was 102%; with MCF7 [2] it was 102%.

As for `CCC(NC(=O)Nn1cnnc1)(C(F)(F)F)C(F)(F)F`, the growth at 100 µM with NCI-H460 is 94%; with SF-268 [1], 105%; with MCF7 [2], 84%.

Regarding `CC(NC(=O)Nc1c(Cl)cccc1Cl)(C(F)(F)F)C(F)(F)F`, the growth at 100 µM in the assay on NCI-H460 is 85%; in the assay on SF-268 [1] it was 84%; in the assay on MCF7 [2], 82%.

In the case of `CC(NC(=O)Nc1c(Cl)cc(Cl)cc1Cl)(C(F)(F)F)C(F)(F)F`, the growth at 100 µM in the assay with NCI-H460 was 103%; in the assay on SF-268 [1], 96%; in the assay on MCF7 [2], 89%.

Consider `CCC(NC(=O)Nc1c(Cl)cccc1Cl)(C(F)(F)F)C(F)(F)F`, for which the growth at 100 µM in the assay with NCI-H460 came to 79%; in the assay on SF-268 [1], 101%; in the assay on MCF7 [2] it was 75%.

Consider `CCC(NC(=O)Nc1c(Cl)cc(Cl)cc1Cl)(C(F)(F)F)C(F)(F)F`, for which the figures for the growth at 100 µM in the assay on NCI-H460, in the assay on SF-268 [1] and with MCF7 [2] were 81%, 98% and 88%, respectively.

Broadly, the GI50 is the concentration at which growth is held to half of that of the control. Turning to `CC(NC(=O)Nc1nc2ccccc2s1)(C(F)(F)F)C(F)(F)F`, the GI50 was 21.9 µM in assay [3]; 100 µM with A498; over 100 µM in the assay with NCI/ADR-RES; 50.1 µM in assay [4]; 33.9 µM in assay [5]; 39.8 µM in assay [6]. In addition, the GI50 in assay [7] is 28.2 µM; in [8] it was 25.7 µM; with BT-549, over 100 µM; in the assay with UACC-62, over 100 µM; with HCT-15 it was over 100 µM; in [9] it was 42.7 µM. Further, the 50% growth inhibitory concentration (GI50) is 56.2 µM in assay [10], 42.7 µM in assay [11] and 31.6 µM with HOP-62.

As to `CCC(NC(=O)Nc1nc2ccccc2s1)(C(F)(F)F)C(F)(F)F`, the GI50 is 22.9 µM in [3]; 15.8 µM in the assay on SK-MEL-2; 18.2 µM in assay [4]; 18.6 µM in assay [5]; 15.8 µM in the assay on MCF7 [12]; 17.8 µM in assay [6]. Also, the GI50 is 15.1 µM in [7]; 11.7 µM in assay [8]; 15.8 µM in the assay on A549; 20 µM with 786-0; 20 µM in the assay on UACC-257; 15.8 µM with NCI-H226. Also, the concentration for 50% growth inhibition (GI50) in assay [9] was 18.6 µM; in [10], 18.2 µM; in the assay on MDA-MB-435, 20 µM; in assay [11], 17.4 µM.

With `O=c1[nH]cc(F)c(=O)[nH]1` [FLUOROURACIL], the concentration for 50% growth inhibition (GI50) was 0.562 µM in assay [3]; 0.398 µM in the assay with A498; 0.316 µM with NCI/ADR-RES; 1.38 µM in assay [4]; 2 µM in assay [5]; 0.0794 µM with MCF7 [12]. The GI50 was 1.82 µM in assay [6]; 0.575 µM in assay [7]; 1.35 µM in assay [8]; 0.501 µM with SN12C; 0.158 µM with COLO 205; 1.58 µM in the assay with SF-268 [13]. Also, the GI50 in the assay with SF-539 is 0.0631 µM; in assay [9], 0.186 µM; in assay [10], 0.912 µM; in [11] it was 0.933 µM; in the assay with HOP-62 it was 0.398 µM; in the assay with SNB-75, 79.4 µM. In the assay with OVCAR-3, the GI50 is 0.0158 µM.
